Assay results as given in ChEMBL document CHEMBL4390645, “Novel prenyloxy chalcones as potential leishmanicidal and trypanocidal agents: Design, synthesis and evaluation” (Eur J Med Chem, 2019).
Values belong to the compound of their own block, whether it stands above or below them. Activity calls are given as the source filed them. The rule behind the calls is not given here.

Legend:
Leishmania mexicana [1] = assay: Antileishmanial activity against Leishmania mexicana MNYC-BZ/62/M379 promastigotes assessed as metabolic inhibition at 10 ug/ml after 24 hrs by MTT assay relative to control; type: functional; conditions: MNYC-BZ/62/M379, 24 h
Summary of the method: (§1)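 Stationary-phase (7-day) metacyclic promastigotes, 5 x 10^5 per well in 100 µL RPMI 1640 with 10% heat-inactivated FBS and penicillin-streptomycin. Compounds from 10 mg/mL DMSO stock, diluted in PBS. Screen at 10 µg/mL in triplicate; actives serially diluted from 20 µg/mL. 27°C, dark, 24 h, then MTT 24 h. SDS/HCl solubilization, A570 vs blank. IC50 by Probit. Amphotericin B reference.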

Trypanosoma cruzi [2] = assay: Antitrypanosomal activity against Trypanosoma cruzi MHOM/MX/1994/INC5 epimastigotes assessed as metabolic inhibition at 10 ug/ml after 24 hrs by MTT assay relative to control; type: functional; conditions: MHOM/MX/1994/INC5, 24 h
Leishmania major = assay: Antileishmanial activity against Leishmania major amastigotes; type: functional, organism-based
Leishmania donovani = assay: Antileishmanial activity against Leishmania donovani amastigotes; type: functional, organism-based
Trypanosoma cruzi [3] = assay: Antitrypanosomal activity against Trypanosoma cruzi MHOM/MX/1994/INC5 epimastigotes assessed as growth inhibition measured after 24 hrs by MTT assay; type: functional, organism-based; conditions: MHOM/MX/1994/INC5, 24 h
[4] = Cytotoxicity against mouse J774.A1 cells assessed as reduction in cell viability measured after 20 hrs by MTT assay; type: cell-based
Summary of the method: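 J774A.1 macrophages, 5x10^4/well, preincubated 24 h at 37 °C, 5% CO2. Compounds at several concentrations in triplicate for 20 h, untreated cells as control. MTT added for 4 h, then 10% SDS/0.01N HCl, absorbance read. CC50 by Probit concentration-response.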

[5] = Selectivity index, ratio of CC50 for mouse J774.A1 cells to IC50 for antitrypanosomal activity against Trypanosoma cruzi MHOM/MX/1994/INC5 epimastigotes; type: toxicity; conditions: read-out: Ratio CC50/IC50
Summary of the method: (§2)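 SI = CC50 (J774A.1, 20 h MTT) divided by parasite IC50 (24 h MTT), both Probit-derived.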

Leishmania mexicana [6] = assay: Antileishmanial activity against Leishmania mexicana MNYC-BZ/62/M379 promastigotes assessed as growth inhibition measured after 24 hrs by MTT assay; type: functional, organism-based; conditions: MNYC-BZ/62/M379, 24 h; summary of the method: as §1
[7] = Selectivity index, ratio of CC50 for mouse J774.A1 cells to IC50 for antileishmanial activity against Leishmania mexicana MNYC-BZ/62/M379 promastigotes; type: toxicity; conditions: read-out: Ratio CC50/IC50; summary of the method: as §2
Leishmania mexicana [8] = assay: Induction of morphological changes in Leishmania mexicana MNYC-BZ/62/M379 promastigotes assessed as decrease in cell density at 1.25 to 20 ug/ml measured after 24 hrs by giemsa staining using light microscopic method; type: functional, organism-based
Summary of the method: (§3)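 Parasites exposed 24 h to a range of compound concentrations, Giemsa-stained, examined by light microscopy at 100x for morphology and cell density.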

Leishmania mexicana [9] = assay: Induction of morphological changes in Leishmania mexicana MNYC-BZ/62/M379 promastigotes assessed as rounded cells at 3 multiples of IC50 concentration and measured after 24 hrs by giemsa staining using light microscopic method; type: functional, organism-based
Leishmania mexicana [10] = assay: Induction of morphological changes in Leishmania mexicana MNYC-BZ/62/M379 promastigotes assessed as cell death at 3 multiples of IC50 concentration and measured after 24 hrs by giemsa staining using light microscopic method; type: functional, organism-based
Leishmania mexicana [11] = assay: Induction of morphological changes in Leishmania mexicana MNYC-BZ/62/M379 promastigotes assessed as decrease in flagella length at 3 multiples of IC50 concentration and measured after 24 hrs by giemsa staining using light microscopic method; type: functional, organism-based
Trypanosoma cruzi [12] = assay: Induction of morphological changes in Trypanosoma cruzi MHOM/MX/1994/INC5 epimastigotes assessed as decrease in cell density measured after 24 hrs by giemsa staining using light microscopic method; type: functional, organism-based; summary of the method: as §3
Leishmania mexicana [13] = assay: Antileishmanial activity against Leishmania mexicana MNYC-BZ/62/M379 promastigotes assessed as metabolic inhibition at 0.5 ug/ml after 24 hrs by MTT assay relative to control; type: functional; conditions: MNYC-BZ/62/M379, 24 h

Compound: COc1ccc(C(=O)/C=C/c2ccc(OC/C=C(\C)CCC=C(C)C)c(OC)c2)cc1
inhibition at 10 µg/mL (Leishmania mexicana [1]): 0.7% | inhibition at 10 µg/mL (Trypanosoma cruzi [2]): 13.7%

Compound: COc1ccc(C(=O)/C=C/c2ccc(OC/C=C(\C)CCC=C(C)C)c(OC)c2)cc1OC
inhibition at 10 µg/mL (Leishmania mexicana [1]): 13.5% | inhibition at 10 µg/mL (Trypanosoma cruzi [2]): 22%

Compound: COc1cc(C(=O)/C=C/c2cc(OC)c(OC)c(OC)c2)ccc1OC/C=C(\C)CCC=C(C)C
inhibition at 10 µg/mL (Leishmania mexicana [1]): 2.1% | inhibition at 10 µg/mL (Trypanosoma cruzi [2]): -0.8%

Compound: COc1cc(/C=C/C(=O)c2cc(OC)c(OC)c(OC)c2)ccc1OC/C=C(\C)CCC=C(C)C
inhibition at 10 µg/mL (Leishmania mexicana [1]): 11.3% | inhibition at 10 µg/mL (Trypanosoma cruzi [2]): 31.6%

IC50 (Leishmania major): 1.4 to 88.8 µM | IC50 (Leishmania donovani): 1.4 to 88.8 µM
Compound: CC(C)=CCOc1ccccc1/C=C/C(=O)c1ccccc1

Compound: COc1cc(C(=O)/C=C/c2ccc(OC/C=C(\C)CCC=C(C)C)c(OC)c2)ccc1OCC=C(C)C
inhibition at 10 µg/mL (Leishmania mexicana [1]): -3.2% | inhibition at 10 µg/mL (Trypanosoma cruzi [2]): 33.2%

IC50 (Trypanosoma cruzi [3]): 30.4 µM
Compound: COc1cc(/C=C/C(=O)c2ccc(OC/C=C(\C)CCC=C(C)C)c(OC)c2)ccc1OC/C=C(\C)CCC=C(C)C
inhibition at 10 µg/mL (Leishmania mexicana [1]): 1% | inhibition at 10 µg/mL (Trypanosoma cruzi [2]): 45% | CC50 at 20 h [4]: 1020 µM | selectivity ratio [5]: 33.5

IC50 (Trypanosoma cruzi [3]): 17.5 µM
Compound: COc1cc(/C=C/C(=O)c2cc(OC)c(OC)c(OC)c2)ccc1OCC=C(C)C
inhibition at 10 µg/mL (Leishmania mexicana [1]): 71.3% | inhibition at 10 µg/mL (Trypanosoma cruzi [2]): 84% | IC50 (Leishmania mexicana [6]): 16.2 µM | CC50 at 20 h [4]: 1310 µM | selectivity ratio [7]: 80.9 | selectivity ratio [5]: 75.1 | Activity (Leishmania mexicana [8]): Active | Activity (Leishmania mexicana [9]): Active | Activity (Leishmania mexicana [10]): Active | Activity (Leishmania mexicana [11]): Active | Activity (Trypanosoma cruzi [12]): Dose-dependent effect

Compound: COc1ccc(/C=C/C(=O)c2ccc(OC/C=C(\C)CCC=C(C)C)c(OC)c2)cc1
inhibition at 10 µg/mL (Leishmania mexicana [1]): 0% | inhibition at 10 µg/mL (Trypanosoma cruzi [2]): -11.6%

Compound: COc1cc(/C=C/C(=O)c2ccc(OCC=C(C)C)c(OC)c2)ccc1OCC=C(C)C
inhibition at 10 µg/mL (Leishmania mexicana [1]): 3.9% | inhibition at 10 µg/mL (Trypanosoma cruzi [2]): 20%

IC50 (Leishmania major): 1.4 to 88.8 µM | IC50 (Leishmania donovani): 1.4 to 88.8 µM
Compound: CC(C)=CCC/C(C)=C/COc1ccccc1/C=C/C(=O)c1ccccc1

IC50 (Trypanosoma cruzi [3]): 42.3 µM
Compound: O=C(Cn1ccnc1[N+](=O)[O-])NCc1ccccc1 [BENZNIDAZOLE]
inhibition at 10 µg/mL (Trypanosoma cruzi [2]): 77.4% | CC50 at 20 h [4]: 352 µM

Compound: COc1ccc(/C=C/C(=O)c2ccc(OCC=C(C)C)c(OC)c2)cc1
inhibition at 10 µg/mL (Leishmania mexicana [1]): 1% | inhibition at 10 µg/mL (Trypanosoma cruzi [2]): 7.9%

Compound: COc1cc(C(=O)/C=C/c2ccc(O)cc2)ccc1OC/C=C(\C)CCC=C(C)C
inhibition at 10 µg/mL (Leishmania mexicana [1]): 4.9% | inhibition at 10 µg/mL (Trypanosoma cruzi [2]): -5.5%

Compound: COc1ccc(/C=C/C(=O)c2ccc(OCC=C(C)C)c(OC)c2)cc1OC
inhibition at 10 µg/mL (Leishmania mexicana [1]): 15.6% | inhibition at 10 µg/mL (Trypanosoma cruzi [2]): 25.3%

Compound: C[C@@H]1[C@H](O)[C@@H](C)/C=C/C=C/C=C/C=C/C=C/C=C/C=C/[C@H](O[C@@H]2O[C@H](C)[C@@H](O)[C@H](N)[C@@H]2O)C[C@@H]2O[C@](O)(C[C@@H](O)C[C@@H](O)[C@H](O)CC[C@@H](O)C[C@@H](O)CC(=O)O[C@H]1C)C[C@H](O)[C@H]2C(=O)O [AMPHOTERICIN B]
IC50 (Leishmania mexicana [6]): 0.28 µM | CC50 at 20 h [4]: 60.7 µM | selectivity ratio [7]: 216 | inhibition at 0.5 µg/mL (Leishmania mexicana [13]): 99%

IC50 (Leishmania major): 1.4 to 88.8 µM | IC50 (Leishmania donovani): 1.4 to 88.8 µM
Compound: CC(C)=CCC/C(C)=C/CC/C(C)=C/COc1ccccc1/C=C/C(=O)c1ccccc1

IC50 (Leishmania major): 1.4 to 88.8 µM | IC50 (Leishmania donovani): 1.4 to 88.8 µM
Compound: CC(C)=CCC/C(C)=C/COc1cccc(/C=C/C(=O)c2ccccc2)c1

Compound: COc1cc(C(=O)/C=C/c2ccc(O)cc2)ccc1OCC=C(C)C
inhibition at 10 µg/mL (Leishmania mexicana [1]): 4.6% | inhibition at 10 µg/mL (Trypanosoma cruzi [2]): 16.3%

Compound: COc1ccc(C(=O)/C=C/c2ccc(OCC=C(C)C)c(OC)c2)cc1OC
inhibition at 10 µg/mL (Leishmania mexicana [1]): 48.3% | inhibition at 10 µg/mL (Trypanosoma cruzi [2]): 11.8% | IC50 (Leishmania mexicana [6]): 31.8 µM | CC50 at 20 h [4]: 1750 µM | selectivity ratio [7]: 55.1

IC50 (Leishmania major): 1.4 to 88.8 µM | IC50 (Leishmania donovani): 1.4 to 88.8 µM
Compound: CC(C)=CCC/C(C)=C/CC/C(C)=C/COc1cccc(/C=C/C(=O)c2ccccc2)c1

Compound: COc1ccc(C(=O)/C=C/c2ccc(OCC=C(C)C)c(OC)c2)cc1
inhibition at 10 µg/mL (Leishmania mexicana [1]): 25.5% | inhibition at 10 µg/mL (Trypanosoma cruzi [2]): 2.6%

IC50 (Trypanosoma cruzi [3]): 30.1 µM
Compound: COc1cc(/C=C/C(=O)c2ccc(OC/C=C(\C)CCC=C(C)C)c(OC)c2)ccc1OCC=C(C)C
inhibition at 10 µg/mL (Leishmania mexicana [1]): -8% | inhibition at 10 µg/mL (Trypanosoma cruzi [2]): 43.9% | CC50 at 20 h [4]: 825 µM | selectivity ratio [5]: 27.4

IC50 (Trypanosoma cruzi [3]): 17.8 µM
Compound: COc1cc(C(=O)/C=C/c2cc(OC)c(OC)c(OC)c2)ccc1OCC=C(C)C
inhibition at 10 µg/mL (Leishmania mexicana [1]): 59.1% | inhibition at 10 µg/mL (Trypanosoma cruzi [2]): 80.3% | IC50 (Leishmania mexicana [6]): 20.7 µM | CC50 at 20 h [4]: 25.6 µM | selectivity ratio [7]: 1.24 | selectivity ratio [5]: 1.43

IC50 (Trypanosoma cruzi [3]): 8.7 µM
Compound: CC1CS(=O)(=O)CCN1/N=C/c1ccc([N+](=O)[O-])o1 (stereo not drawn) [NIFURTIMOX]
CC50 at 20 h [4]: 201 µM | selectivity ratio [5]: 23.1

Compound: COc1cc(/C=C/C(=O)c2ccc(O)cc2)ccc1OCC=C(C)C
inhibition at 10 µg/mL (Leishmania mexicana [1]): 17.7% | inhibition at 10 µg/mL (Trypanosoma cruzi [2]): 23.8%

Compound: COc1cc(/C=C/C(=O)c2ccc(O)cc2)ccc1OC/C=C(\C)CCC=C(C)C
inhibition at 10 µg/mL (Leishmania mexicana [1]): 17.6% | inhibition at 10 µg/mL (Trypanosoma cruzi [2]): 20.4%

IC50 (Leishmania major): 1.4 to 88.8 µM | IC50 (Leishmania donovani): 1.4 to 88.8 µM
Compound: CC(C)=CCOc1cccc(/C=C/C(=O)c2ccccc2)c1

IC50 (Leishmania major): 1.4 to 88.8 µM | IC50 (Leishmania donovani): 1.4 to 88.8 µM
Compound: COc1ccc(/C=C/C(=O)c2ccc(OC/C=C(\C)CCC=C(C)C)cc2)cc1

Compound: COc1ccc(/C=C/C(=O)c2ccc(OC/C=C(\C)CCC=C(C)C)c(OC)c2)cc1OC
inhibition at 10 µg/mL (Leishmania mexicana [1]): 27.3% | inhibition at 10 µg/mL (Trypanosoma cruzi [2]): 28.3%
